Measurements pooled from the literature.
Compare with care: the assays were run in different laboratories.

SMILES	tested on	assay	system	setting	endpoint	result
CC(C)CC(=O)OC[C@H]1O[C@@](C#N)(c2ccc3c(N)ncnn23)[C@H](O)[C@@H]1O		metabolic stability	dog, plasma	5 µM	half-life	> 3.1 h
Cc1ncc2n1-c1ccc(Cl)cc1C(c1ccccc1F)=NC2		metabolic stability	dog, hepatocytes		half-life	0.616 h
COc1cc(C2C3=C(COC3=O)N(CCO)c3cc4c(cc32)CCC4)cc(OC)c1OC (centres unmarked)		general toxicity	female Sprague-Dawley rat	intraperitoneal, single dose	MTD	≥ 400 mg/kg
CC(=O)c1c(C)c2cnc(Nc3ccc(C4CCN(CCS(C)(=O)=O)CC4)cn3)nc2n(C2CCCC2)c1=O		metabolic stability	dog, liver S9		half-life	1.72 h
COC(=O)C=Cc1ccc(OC(C)=O)c(OC(C)=O)c1	HaCaT	cell growth or viability, MTT		24 h	CC50	201 µM
Cc1ccc2cc(N3CCC4(O)C(=O)c5cc(C)c(C)cc5N=C34)ccc2n1 (centres unmarked)		general toxicity	rat	intravenous, multiple doses	NOAEL	≥ 20 mg/kg
O=C(O)CCCOc1ccc(F)cc1-c1cc(-c2ccccc2C(F)(F)F)n(-c2ccccc2)n1		general toxicity	rat	intravenous, 25 µg/kg, single dose	NOAEL	≥ 0.025 mg/kg
CC(=O)Oc1ccc(C=CC(=O)O)cc1OC(C)=O	HaCaT	cell growth or viability, MTT		24 h	CC50	> 250 µM
